Converted amounts (≈) assume the structure as drawn.
Tests used:
[1] = test system: Aspergillus fumigatus; assay: Antifungal activity against Aspergillus fumigatus 231 after 48 hrs; assay type: functional
Outline: (§1)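 Modified NCCLS M27-A broth microdilution with clinical isolates subcultured on Sabouraud dextrose agar. Suspensions diluted 1:50 in RPMI 1640 to give a final inoculum of 0.5–2.5×10³ CFU/mL for yeasts or 0.5–5×10⁴ CFU/mL for molds. The RPMI had L-glutamine, no bicarbonate, and 0.165 M MOPS to pH 7.0. Twofold dilutions from 250 to 0.49. Plates held at 35 °C, humid, without agitation. MIC is the lowest concentration giving ≥80% inhibition versus drug-free control, read at 24 and 48 h.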

[2] = test system: Trichosporon beigelii; assay: Antifungal activity against Trichosporon beigelii 1188 after 48 hrs; assay type: functional; outline: as §1
[3] = test system: Candida tropicalis; assay: Antifungal activity against Candida tropicalis 156 after 48 hrs; assay type: functional; outline: as §1
[4] = test system: Lichtheimia corymbifera; assay: Antifungal activity against Absidia corymbifera 272 after 24 hrs; assay type: functional; outline: as §1
[5] = test system: HeLa; assay: Cytotoxicity against human HeLa cells after 72 hrs; assay type: functional; conditions: for CC50: Homo sapiens, HeLa, 72 h
Outline: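 About 10,000 cells per well in RPMI 1640 were preincubated 48 h without compound. The 10 test concentrations were then applied onto the monolayers and incubated 72 h at 37 °C in humidified 5% CO₂. Monolayers fixed with glutaraldehyde, stained with 0.05% methylene blue, and eluted with 0.33 N HCl; optical density measured at 630 nm.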

[6] = test system: K562; assay: Antiproliferative activity against human K562 cells after 72 hrs; assay type: functional; conditions: K562, 72 h
Outline: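 About 10,000 suspension cells per well in RPMI 1640 with 10% heat-inactivated FBS and penicillin/streptomycin, without HEPES. Exposed to 10 concentrations for 72 h at 37 °C in humidified 5% CO₂. Wells diluted 1:50 in CASYTON and counted electronically, each result the mean of three successive counts. GI50 is where the concentration–response curve crosses 50% of control cell count.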

[7] = test system: Candida albicans; assay: Antifungal activity against Candida albicans ATCC 44859 after 48 hrs; assay type: functional; conditions: ATCC 44859, 48 h; outline: as §1
[8] = test system: Candida albicans; assay: Antifungal activity against Candida albicans ATCC 44859 after 24 hrs; assay type: functional; conditions: ATCC 44859, 24 h; outline: as §1
[9] = test system: Mycobacterium kansasii; assay: Antimicrobial activity against Mycobacterium kansasii My 235/80 after 21 days; assay type: functional; conditions: 504 h
Outline: (§2)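 Run in Šula semisynthetic liquid medium containing bovine serum. Compounds added as DMSO solutions at final concentrations of […]. Each strain was also inoculated onto Löwenstein–Jensen medium to control inoculum sterility and growth.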

[10] = test system: Pichia kudriavzevii; assay: Antifungal activity against Candida krusei E28 after 48 hrs; assay type: functional; outline: as §1
[11] = test system: Candida tropicalis; assay: Antifungal activity against Candida tropicalis 156 after 24 hrs; assay type: functional; outline: as §1
[12] = test system: Trichosporon beigelii; assay: Antifungal activity against Trichosporon beigelii 1188 after 24 hrs; assay type: functional; outline: as §1
[13] = test system: Mycobacterium tuberculosis; assay: Antimicrobial activity against Mycobacterium tuberculosis My 331/88 after 14 days; assay type: functional; conditions: 336 h
[14] = test system: L929; assay: Antiproliferative activity against mouse L929 cells after 72 hrs; assay type: functional; conditions: L929, 72 h
Outline: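 About 10,000 adherent cells per well in RPMI 1640 with 10% heat-inactivated FBS and penicillin/streptomycin, without HEPES. Exposed to 10 concentrations for 72 h at 37 °C in humidified 5% CO₂. Monolayers fixed with glutaraldehyde, stained 15 min with 0.05% methylene blue, and eluted with 0.33 N HCl; OD read at 630 nm. GI50 derived from dose–response curves relative to control.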

[15] = test system: Mycobacterium kansasii; assay: Antimicrobial activity against Mycobacterium kansasii My 235/80 after 7 days; assay type: functional; conditions: 168 h; outline: as §2
[16] = test system: Trichophyton benhamiae; assay: Antifungal activity against Trichophyton mentagrophytes 445 after 120 hrs; assay type: functional, Arthroderma benhamiae
Outline: (§3)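 Same modified M27-A microdilution with the mold inoculum of 0.5–5×10⁴ CFU/mL. Medium was RPMI 1640 with L-glutamine, no bicarbonate, and 0.165 M MOPS at pH 7.0. Twofold dilutions from 250 to 0.49. Incubated at 35 °C in a humid atmosphere.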

[17] = test system: Nakaseomyces glabratus; assay: Antifungal activity against Candida glabrata 20/I after 24 hrs; assay type: functional; outline: as §1
[18] = test system: Mycobacterium kansasii; assay: Antimicrobial activity against Mycobacterium kansasii My 6509/96 after 14 days; assay type: functional; conditions: 336 h; outline: as §2
[19] = test system: Pichia kudriavzevii; assay: Antifungal activity against Candida krusei E28 after 24 hrs; assay type: functional; outline: as §1
[20] = test system: Lichtheimia corymbifera; assay: Antifungal activity against Absidia corymbifera 272 after 48 hrs; assay type: functional; outline: as §1
[21] = test system: Nakaseomyces glabratus; assay: Antifungal activity against Candida glabrata 20/I after 48 hrs; assay type: functional; outline: as §1
[22] = test system: Mycobacterium kansasii; assay: Antimicrobial activity against Mycobacterium kansasii My 6509/96 after 7 days; assay type: functional; conditions: 168 h; outline: as §2
[23] = test system: Mycobacterium avium; assay: Antimicrobial activity against Mycobacterium avium My 330/88 after 21 days; assay type: functional; conditions: 504 h
[24] = test system: Trichophyton benhamiae; assay: Antifungal activity against Trichophyton mentagrophytes 445 after 72 hrs; assay type: functional, Arthroderma benhamiae; outline: as §3
[25] = test system: Aspergillus fumigatus; assay: Antifungal activity against Aspergillus fumigatus 231 after 24 hrs; assay type: functional; outline: as §1
[26] = test system: Mycobacterium kansasii; assay: Antimicrobial activity against Mycobacterium kansasii My 6509/96 after 21 days; assay type: functional; conditions: 504 h; outline: as §2
[27] = test system: Mycobacterium tuberculosis; assay: Antimicrobial activity against Mycobacterium tuberculosis My 331/88 after 21 days; assay type: functional; conditions: 504 h
[28] = test system: Mycobacterium kansasii; assay: Antimicrobial activity against Mycobacterium kansasii My 235/80 after 14 days; assay type: functional; conditions: 336 h; outline: as §2
[29] = test system: Mycobacterium avium; assay: Antimicrobial activity against Mycobacterium avium My 330/88 after 14 days; assay type: functional; conditions: 336 h

Row | SMILES | MIC [1] [µM] | MIC [2] [µM] | MIC [3] [µM] | MIC [4] [µM] | CC10 [5] [µg/mL] | CC50 [5] [µg/mL] | GI50 [6] [µg/mL] | MIC [7] [µM] | MIC [8] [µM] | MIC [10] [µM] | MIC [11] [µM] | MIC [12] [µM] | MIC [13] [µM] | GI50 [14] [µg/mL] | MIC [16] [µM] | MIC [17] [µM] | MIC [19] [µM] | MIC [20] [µM] | MIC [21] [µM] | MIC [24] [µM] | further results
1 | Clc1ccc(-n2nnnc2SCc2ccccc2)cc1Cl | > 250 | > 250 | > 250 | > 250 | 9.9 (≈ 29.4 µM) | 48.6 (≈ 144 µM) | > 50 | > 250 | > 250 | > 250 | > 250 | > 250 | 16 (≈ 5.4 µg/mL) | 19.1 (≈ 56.6 µM) | 125 (≈ 42.2 µg/mL) | > 250 | > 250 | > 250 | > 250 | 125 (≈ 42.2 µg/mL) | MIC [9]: 32 µM (≈ 10.8 µg/mL); MIC [15]: 8 µM (≈ 2.7 µg/mL); MIC [18]: 32 µM (≈ 10.8 µg/mL); MIC [22]: 16 µM (≈ 5.4 µg/mL); MIC [23]: 125 µM (≈ 42.2 µg/mL); MIC [25]: 250 µM (≈ 84.3 µg/mL); MIC [26]: 62.5 µM (≈ 21.1 µg/mL); MIC [27]: 32 µM (≈ 10.8 µg/mL); MIC [28]: 16 µM (≈ 5.4 µg/mL); MIC [29]: 62.5 µM (≈ 21.1 µg/mL)
2 | C[C@]12CC[C@@H]3c4ccc(OCCCCCCCBr)cc4CC[C@H]3[C@@H]1CCC2=O | > 125 | > 125 | > 125 | > 125 | 16.3 (≈ 36.4 µM) | > 50 | 13.1 (≈ 29.3 µM) | > 125 | > 125 | > 125 | > 125 | > 125 | 32 (≈ 14.3 µg/mL) | 49.9 (≈ 112 µM) | > 125 | > 125 | > 125 | > 125 | > 125 | > 125 | MIC [15]: 62.5 µM (≈ 28 µg/mL); MIC [18]: 62.5 µM (≈ 28 µg/mL); MIC [22]: 62.5 µM (≈ 28 µg/mL); MIC [23]: 32 µM (≈ 14.3 µg/mL); MIC [25]: > 125 µM; MIC [29]: 16 µM (≈ 7.16 µg/mL)
3 | C[C@]12CC[C@@H]3c4ccc(OCCCCCCCSc5nnnn5-c5ccccc5)cc4CC[C@H]3[C@@H]1CCC2=O | > 250 | > 250 | > 250 | > 250 | 20.3 (≈ 37.3 µM) | > 50 | > 50 | > 250 | > 250 | > 250 | > 250 | > 250 | > 500 | > 50 | > 250 | > 250 | > 250 | > 250 | > 250 | > 250 | MIC [9]: > 500 µM; MIC [25]: 250 µM (≈ 136 µg/mL); MIC [26]: > 500 µM; MIC [27]: > 500 µM; MIC [28]: > 500 µM
